According to ChEMBL document CHEMBL1143958, “Synthesis of insecticidal fluorinated anthranilic diamides” (Bioorg Med Chem, 2008):

Tested on: not listed separately
Assay: Lipophilicity, log P of the compound
Assay type: physicochemical
Conditions: octanol/water
Procedure, shortened: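 Measured by reversed-phase HPLC on a C18 column at 40 °C, 1.0 mL/min. Gradient over 5 min from 99% 5 mM ammonium acetate pH 7 to 99% 5 mM ammonium acetate in acetonitrile. logP read from a calibration curve of retention times for compounds with known shake-flask octanol–water values.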

Compound | logP
CNC(=O)c1cc(Cl)cc(Cl)c1NC(=O)c1cc(F)nn1-c1ncccc1Cl | 2.6
CNC(=O)c1cc(F)cc(Cl)c1NC(=O)c1cc(Br)nn1-c1ncccc1Cl | 2.6
CNC(=O)c1cc(Cl)cc(Cl)c1NC(=O)c1cc(Br)nn1-c1ncccc1F | 2.7
CNC(=O)c1cc(Cl)cc(Cl)c1NC(=O)c1cc(Br)nn1-c1ncccc1Cl | 3
CNC(=O)c1cc(Cl)cc(F)c1NC(=O)c1cc(Br)nn1-c1ncccc1Cl | 2.9
CNC(=O)c1cc(Cl)cc(C)c1NC(=O)c1cc(Br)nn1-c1ncccc1Cl [CHLORANTRANILIPROLE] | 3

Tested on: Aphis gossypii
Assay: Insecticidal activity against Aphis gossypii glover in cotton/melon plant
Assay type: functional, organism-based
Conditions: not given
Procedure, shortened: (§1)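 Combined contact/systemic (CON/SYS) plant assay. Test compound applied to give good foliar and soil coverage, so both contact and soil systemic exposure occur. Aphis gossypii on cotton plants; Myzus persicae on radish plants 12–15 days old, treated the same way. Run in triplicate, rates 3–5× apart where possible. Units dried 1 h, capped, held 6 days at 19–21 °C and 50–70% RH.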

Compound | EC50
CNC(=O)c1cc(Cl)cc(Cl)c1NC(=O)c1cc(F)nn1-c1ncccc1Cl | 6.2 ppm
CNC(=O)c1cc(Cl)cc(C)c1NC(=O)c1cc(F)nn1-c1ncccc1Cl | > 100 ppm
CNC(=O)c1cc(F)cc(Cl)c1NC(=O)c1cc(Br)nn1-c1ncccc1Cl | 2.5 ppm
CNC(=O)c1cc(F)cc(F)c1NC(=O)c1cc(F)nn1-c1ncccc1Cl | < 250 ppm
CNC(=O)c1cc(Cl)cc(Cl)c1NC(=O)c1cc(Br)nn1-c1ncccc1F | < 2 ppm
CNC(=O)c1cc(Cl)cc(Cl)c1NC(=O)c1cc(C(F)(F)F)nn1-c1ncccc1Cl | 2.1 ppm
CNC(=O)c1cc(Cl)cc(Cl)c1NC(=O)c1cc(Br)nn1-c1ncccc1Cl | 1.6 ppm
CNC(=O)c1cc(F)cc(Cl)c1NC(=O)c1cc(F)nn1-c1ncccc1Cl | < 100 ppm
CNC(=O)c1cc(Cl)cc(Cl)c1NC(=O)c1cc(C(F)(F)F)nn1-c1ncccc1F | 9.1 ppm
CNC(=O)c1cc(Cl)cc(F)c1NC(=O)c1cc(Br)nn1-c1ncccc1Cl | 5.5 ppm
CNC(=O)c1cc(Cl)cc(C)c1NC(=O)c1cc(Br)nn1-c1ncccc1F | 3.7 ppm
CNC(=O)c1cc(F)cc(C)c1NC(=O)c1cc(Br)nn1-c1ncccc1Cl | 11.3 ppm
CNC(=O)c1cc(F)cc(C)c1NC(=O)c1cc(C(F)(F)F)nn1-c1ncccc1Cl | 63.4 ppm
CNC(=O)c1cc(F)cc(Cl)c1NC(=O)c1cc(C(F)(F)F)nn1-c1ncccc1Cl | 5.5 ppm
CNC(=O)c1cc(F)cc(F)c1NC(=O)c1cc(Br)nn1-c1ncccc1Cl | < 50 ppm
CNC(=O)c1cc(Cl)cc(C)c1NC(=O)c1cc(Br)nn1-c1ncccc1Cl [CHLORANTRANILIPROLE] | 3.1 ppm
O=[N+]([O-])/N=C1\NCCN1Cc1ccc(Cl)nc1 [IMIDACLOPRID] | 0.4 ppm

Tested on: Myzus persicae
Assay: Insecticidal activity against Myzus persicae Sulzer in raddish plant
Assay type: functional, organism-based
Conditions: not given
Procedure, shortened: as §1

Compound | EC50
CNC(=O)c1cc(Cl)cc(Cl)c1NC(=O)c1cc(F)nn1-c1ncccc1Cl | 20.6 ppm
CNC(=O)c1cc(Cl)cc(C)c1NC(=O)c1cc(F)nn1-c1ncccc1Cl | > 300 ppm
CNC(=O)c1cc(F)cc(Cl)c1NC(=O)c1cc(Br)nn1-c1ncccc1Cl | 7.8 ppm
CNC(=O)c1cc(F)cc(F)c1NC(=O)c1cc(F)nn1-c1ncccc1Cl | < 250 ppm
CNC(=O)c1cc(Cl)cc(Cl)c1NC(=O)c1cc(Br)nn1-c1ncccc1F | 1.8 ppm
CNC(=O)c1cc(Cl)cc(Cl)c1NC(=O)c1cc(C(F)(F)F)nn1-c1ncccc1Cl | 3.4 ppm
CNC(=O)c1cc(Cl)cc(Cl)c1NC(=O)c1cc(Br)nn1-c1ncccc1Cl | 2.1 ppm
CNC(=O)c1cc(F)cc(Cl)c1NC(=O)c1cc(F)nn1-c1ncccc1Cl | < 100 ppm
CNC(=O)c1cc(Cl)cc(Cl)c1NC(=O)c1cc(C(F)(F)F)nn1-c1ncccc1F | 3.4 ppm
CNC(=O)c1cc(Cl)cc(F)c1NC(=O)c1cc(Br)nn1-c1ncccc1Cl | > 300 ppm
CNC(=O)c1cc(Cl)cc(C)c1NC(=O)c1cc(Br)nn1-c1ncccc1F | 11.3 ppm
CNC(=O)c1cc(F)cc(C)c1NC(=O)c1cc(Br)nn1-c1ncccc1Cl | > 300 ppm
CNC(=O)c1cc(F)cc(C)c1NC(=O)c1cc(C(F)(F)F)nn1-c1ncccc1Cl | 30.8 ppm
CNC(=O)c1cc(F)cc(Cl)c1NC(=O)c1cc(C(F)(F)F)nn1-c1ncccc1Cl | 9.2 ppm
CNC(=O)c1cc(F)cc(F)c1NC(=O)c1cc(Br)nn1-c1ncccc1Cl | < 250 ppm
CNC(=O)c1cc(Cl)cc(C)c1NC(=O)c1cc(Br)nn1-c1ncccc1Cl [CHLORANTRANILIPROLE] | 12.4 ppm
O=[N+]([O-])/N=C1\NCCN1Cc1ccc(Cl)nc1 [IMIDACLOPRID] | 0.3 ppm

Tested on: Aphis gossypii
Assay: Insecticidal activity against Aphis gossypii glover in cotton plant assessed as mortality at 250 ppm
Assay type: functional
Conditions: not given
Procedure, shortened: as §1

Compound | Activity
CNC(=O)c1cc(F)cc(F)c1NC(=O)c1cc(F)nn1-c1ncccc1Cl | 70%

Tested on: Myzus persicae
Assay: Insecticidal activity against Myzus persicae Sulzer in raddish plant assessed as mortality at 250 ppm
Assay type: functional
Conditions: not given
Procedure, shortened: as §1

Compound | Activity
CNC(=O)c1cc(F)cc(F)c1NC(=O)c1cc(F)nn1-c1ncccc1Cl | 100%

Tested on: Myzus persicae
Assay: Insecticidal activity against Myzus persicae Sulzer in raddish plant assessed as mortality at 50 ppm
Assay type: functional
Conditions: not given
Procedure, shortened: as §1

Compound | Activity
CNC(=O)c1cc(F)cc(F)c1NC(=O)c1cc(F)nn1-c1ncccc1Cl | 80%

Tested on: Myzus persicae
Assay: Insecticidal activity against Myzus persicae Sulzer in raddish plant assessed as mortality at 100 ppm
Assay type: functional
Conditions: not given
Procedure, shortened: as §1

Compound | Activity
CNC(=O)c1cc(F)cc(Cl)c1NC(=O)c1cc(F)nn1-c1ncccc1Cl | 65%

Tested on: Myzus persicae
Assay: Insecticidal activity against Myzus persicae Sulzer in raddish plant assessed as mortality at 250 ppm by systemic plant assay
Assay type: functional
Conditions: not given
Procedure, shortened: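 Systemic-only (SYS) plant assay on Myzus persicae. Formulated compound applied directly to the soil, avoiding any direct contact with the aphids. Percent mortality recorded at 250 ppm.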

Compound | Activity
CNC(=O)c1cc(Cl)cc(Cl)c1NC(=O)c1cc(F)nn1-c1ncccc1Cl | 2%
CNC(=O)c1cc(F)cc(Cl)c1NC(=O)c1cc(Br)nn1-c1ncccc1Cl | 2%
CNC(=O)c1cc(Cl)cc(Cl)c1NC(=O)c1cc(Br)nn1-c1ncccc1F | 29%
CNC(=O)c1cc(Cl)cc(Cl)c1NC(=O)c1cc(C(F)(F)F)nn1-c1ncccc1Cl | 74%
CNC(=O)c1cc(Cl)cc(Cl)c1NC(=O)c1cc(Br)nn1-c1ncccc1Cl | 22%
CNC(=O)c1cc(Cl)cc(Cl)c1NC(=O)c1cc(C(F)(F)F)nn1-c1ncccc1F | 58%
CNC(=O)c1cc(Cl)cc(C)c1NC(=O)c1cc(Br)nn1-c1ncccc1F | 29%
CNC(=O)c1cc(F)cc(C)c1NC(=O)c1cc(Br)nn1-c1ncccc1Cl | <80%
CNC(=O)c1cc(F)cc(C)c1NC(=O)c1cc(C(F)(F)F)nn1-c1ncccc1Cl | 8%
CNC(=O)c1cc(F)cc(Cl)c1NC(=O)c1cc(C(F)(F)F)nn1-c1ncccc1Cl | 100%
CNC(=O)c1cc(F)cc(F)c1NC(=O)c1cc(Br)nn1-c1ncccc1Cl | 14%
CNC(=O)c1cc(Cl)cc(C)c1NC(=O)c1cc(Br)nn1-c1ncccc1Cl [CHLORANTRANILIPROLE] | 12%

Tested on: Aphis gossypii
Assay: Insecticidal activity against Aphis gossypii glover in cotton/melon plant assessed as mortality at 2 ppm
Assay type: functional
Conditions: not given
Procedure, shortened: as §1

Compound | Activity
CNC(=O)c1cc(Cl)cc(Cl)c1NC(=O)c1cc(Br)nn1-c1ncccc1F | 89%

Tested on: Aphis gossypii
Assay: Insecticidal activity against Aphis gossypii glover in cotton/melon plant assessed as mortality at 100 ppm
Assay type: functional
Conditions: not given
Procedure, shortened: as §1

Compound | Activity
CNC(=O)c1cc(F)cc(Cl)c1NC(=O)c1cc(F)nn1-c1ncccc1Cl | 89%

Tested on: Aphis gossypii
Assay: Insecticidal activity against Aphis gossypii glover in cotton/melon plant assessed as mortality at 50 ppm
Assay type: functional
Conditions: not given
Procedure, shortened: as §1

Compound | Activity
CNC(=O)c1cc(F)cc(F)c1NC(=O)c1cc(Br)nn1-c1ncccc1Cl | 85%

Tested on: Myzus persicae
Assay: Insecticidal activity against Myzus persicae Sulzer in raddish plant by combined contact/systemic plant assay
Parameters: unit not given here
Conditions: not given

Compound | EC50 lower 95% confidence limit
CNC(=O)c1cc(Cl)cc(Cl)c1NC(=O)c1cc(F)nn1-c1ncccc1Cl | 15.9
CNC(=O)c1cc(F)cc(Cl)c1NC(=O)c1cc(Br)nn1-c1ncccc1Cl | 4
CNC(=O)c1cc(Cl)cc(Cl)c1NC(=O)c1cc(C(F)(F)F)nn1-c1ncccc1Cl | 2.7
CNC(=O)c1cc(Cl)cc(Cl)c1NC(=O)c1cc(Br)nn1-c1ncccc1Cl | 1.4
CNC(=O)c1cc(Cl)cc(Cl)c1NC(=O)c1cc(C(F)(F)F)nn1-c1ncccc1F | 1.5
CNC(=O)c1cc(Cl)cc(C)c1NC(=O)c1cc(Br)nn1-c1ncccc1F | 8.7
CNC(=O)c1cc(F)cc(C)c1NC(=O)c1cc(C(F)(F)F)nn1-c1ncccc1Cl | 6.7
CNC(=O)c1cc(F)cc(Cl)c1NC(=O)c1cc(C(F)(F)F)nn1-c1ncccc1Cl | 7.2

Tested on: Myzus persicae
Assay: as above
Parameters: unit not given here
Conditions: not given
Remark: another data set of the same source

Compound | EC50 upper 95% confidence limit
CNC(=O)c1cc(Cl)cc(Cl)c1NC(=O)c1cc(F)nn1-c1ncccc1Cl | 26.8
CNC(=O)c1cc(F)cc(Cl)c1NC(=O)c1cc(Br)nn1-c1ncccc1Cl | 23.2
CNC(=O)c1cc(Cl)cc(Cl)c1NC(=O)c1cc(C(F)(F)F)nn1-c1ncccc1Cl | 4.6
CNC(=O)c1cc(Cl)cc(Cl)c1NC(=O)c1cc(Br)nn1-c1ncccc1Cl | 3.2
CNC(=O)c1cc(Cl)cc(Cl)c1NC(=O)c1cc(C(F)(F)F)nn1-c1ncccc1F | 7
CNC(=O)c1cc(Cl)cc(C)c1NC(=O)c1cc(Br)nn1-c1ncccc1F | 15.2
CNC(=O)c1cc(F)cc(C)c1NC(=O)c1cc(C(F)(F)F)nn1-c1ncccc1Cl | 84.3
CNC(=O)c1cc(F)cc(Cl)c1NC(=O)c1cc(C(F)(F)F)nn1-c1ncccc1Cl | 12.9

Tested on: Aphis gossypii
Assay: Insecticidal activity against Aphis gossypii glover in cotton/melon plant by combined contact/systemic plant assay
Conditions: not given

Compound | EC50 lower 95% confidence limit
CNC(=O)c1cc(Cl)cc(Cl)c1NC(=O)c1cc(F)nn1-c1ncccc1Cl | 4.4 ppm
CNC(=O)c1cc(F)cc(Cl)c1NC(=O)c1cc(Br)nn1-c1ncccc1Cl | 1.1 ppm
CNC(=O)c1cc(Cl)cc(Cl)c1NC(=O)c1cc(C(F)(F)F)nn1-c1ncccc1Cl | 1.4 ppm
CNC(=O)c1cc(Cl)cc(Cl)c1NC(=O)c1cc(Br)nn1-c1ncccc1Cl | 0.9 ppm
CNC(=O)c1cc(Cl)cc(Cl)c1NC(=O)c1cc(C(F)(F)F)nn1-c1ncccc1F | 5.8 ppm
CNC(=O)c1cc(Cl)cc(F)c1NC(=O)c1cc(Br)nn1-c1ncccc1Cl | 3 ppm
CNC(=O)c1cc(Cl)cc(C)c1NC(=O)c1cc(Br)nn1-c1ncccc1F | 2 ppm
CNC(=O)c1cc(F)cc(C)c1NC(=O)c1cc(Br)nn1-c1ncccc1Cl | 7.2 ppm
CNC(=O)c1cc(F)cc(C)c1NC(=O)c1cc(C(F)(F)F)nn1-c1ncccc1Cl | 26 ppm
CNC(=O)c1cc(F)cc(Cl)c1NC(=O)c1cc(C(F)(F)F)nn1-c1ncccc1Cl | 4 ppm

Tested on: Aphis gossypii
Assay: as above
Parameters: unit not given here
Conditions: not given
Remark: another data set of the same source

Compound | EC50 upper 95% confidence limit
CNC(=O)c1cc(Cl)cc(Cl)c1NC(=O)c1cc(F)nn1-c1ncccc1Cl | 8.9
CNC(=O)c1cc(F)cc(Cl)c1NC(=O)c1cc(Br)nn1-c1ncccc1Cl | 4.7
CNC(=O)c1cc(Cl)cc(Cl)c1NC(=O)c1cc(C(F)(F)F)nn1-c1ncccc1Cl | 3.5
CNC(=O)c1cc(Cl)cc(Cl)c1NC(=O)c1cc(Br)nn1-c1ncccc1Cl | 2.4
CNC(=O)c1cc(Cl)cc(Cl)c1NC(=O)c1cc(C(F)(F)F)nn1-c1ncccc1F | 16.3
CNC(=O)c1cc(Cl)cc(F)c1NC(=O)c1cc(Br)nn1-c1ncccc1Cl | 9.5
CNC(=O)c1cc(Cl)cc(C)c1NC(=O)c1cc(Br)nn1-c1ncccc1F | 6.4
CNC(=O)c1cc(F)cc(C)c1NC(=O)c1cc(Br)nn1-c1ncccc1Cl | 18.5
CNC(=O)c1cc(F)cc(C)c1NC(=O)c1cc(C(F)(F)F)nn1-c1ncccc1Cl | 201
CNC(=O)c1cc(F)cc(Cl)c1NC(=O)c1cc(C(F)(F)F)nn1-c1ncccc1Cl | 8.1
